Calb FLC – affects C. albicans growth with fluconazole; C. albicans CaCi-2 (fluconazole-resistant clinical isolate) + fluconazole, Alamar Blue growth, 48 h; 300,000 tested, 0.57% active; growth inhibition, % (test concentration not listed);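 active = growth inhibition above about 58% in most replicates, limit read from the data, passing the limit was not always enough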;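 note: all wells also contain fluconazole at 8 µg/ml as a sub-toxic cotreatment; 0% = median of DMSO wells and 100% = median of geldanamycin control wells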
T cruzi inh – blocks replication of Trypanosoma cruzi | AID 1885 | T. cruzi beta-gal in NIH3T3, luminescence, 90 h | 300,000 tested, 1.4% active | inhibition, % (concentration not given with the values);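 active = mean inhibition across valid replicates above about 55%, limit read from the data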;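 note: signal also drops with host cell toxicity which is not excluded here; 0% = plate median of DMSO wells and 100% = zero luminescence signal; higher percent means less beta-gal luminescence so fewer parasites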
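Assay system: NIH/3T3 fibroblasts plus reporter T. cruzi. Amount: NIH/3T3 cells, 5,000 per well. Buffer or medium: DMEM, 2% fetal bovine serum. Doses: compound pinned at 50 nL/well, DMSO. Schedule: ≥90 h infection period, 3 h prior cell attachment. Signal: luminescent β-galactosidase signal after 60 min lysis. Read-out: parasite load inhibition, %.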
TAG inh – reduces triacylglycerol accumulation in H9c2 cells. inhibition, % at 12.5 µM. Nile Red lipid (TAG) fluorescence; cells loaded with 200 µM oleic acid. 230,000 tested, 0.66% active;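 active = pattern-corrected inhibition of lipid staining of at least 50% with the nuclear-stain viability signal not falling by more than 50%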;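 note: 0% = DMSO wells and 100% = triacsin C control wells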
CSC inhib – cancer stem cell inhibition; 300,000 tested, 1.1% active; inhibition, % at 7.5 µM; cancer stem cell-like cells viability, luminescence; in the data active = inhibition above about 75%; tested in HMLE shEcad cells
Bfl-1 A1 inh – inhibitors of the anti-apoptotic protein A1, read as caspase activation; MEF A1-2A-BIM cells, Caspase-Glo 3/7 luminescence, 3 h; percent of clofoctol response, vehicle zero; caspase activation, % (test concentration not listed); 330,000 tested, 0.066% active; AID 2462;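 active = over half of replicate activation scores above 10%, or exactly half above 10 with the replicate mean above 10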
Beta apoptosis – blocks beta cell apoptosis; INS-1E cytokine-induced death, ATP luminescence, 48 h; percent of positive-control rescue, neutral wells zero; protection from apoptosis, % (concentration not given with the values); 300,000 tested, 0.8% active; AID 435005;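 active = Every replicate reaches about 75%, or at least half do and their mean reaches it too, limit read from the data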;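 note: 0% = cytokine-treated negative control wells and 100% = positive control rescue; higher means more ATP so stronger rescue from cytokine killing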
The depositor's hits bear a star; ? = inconclusive; . = no result shown. A selection: hits, their analogues and other compounds. The true share with any hit is near 3.1%.

SMILES	Calb FLC	T cruzi inh	TAG inh	CSC inhib	Bfl-1 A1 inh	Beta apoptosis
O=C(NCc1ccco1)c1nc2c(nnn2Cc2ccccc2Cl)c(=O)[nH]1	26.8	10.0	.	94.1*	0.2	9.9
COc1ccc(NS(=O)(=O)c2ccc3nc(COc4cccc5ccccc45)[nH]c3c2)cc1	31.8	32.4	.	80.1*	0.3	32.0
Cc1cc(C)nc(SCC(=O)Nc2ccc(Br)cn2)n1	2.6	9.1	-0.6	-16.3	-0.3	1.9
CCOC(=O)/C(C)=C1\NC(C)(C)Cc2ccccc21	-25.7	62.5*	-17.3	.	.	.
COc1ccccc1NC(=O)Nc1ccnn1C1CCN(C(=O)c2cccnc2)CC1	-34.7	-8.2	.	-1.8	-0.2	-3.4
COc1cc(C)ccc1OCC(=O)OCC(=O)c1[nH]c(C)c(C(C)=O)c1C	.	.	-29.8	-8.9	-1.2	1.5
O=C(Nc1ccc(Cl)c(Cl)c1)N1CCSC1c1ccco1 (stereo not given)	-11.0	-2.3	-18.5	40.2	0.2	103.5*
O=C(NC(NC(=S)Nc1c(Cl)cc(Cl)cc1Cl)C(Cl)(Cl)Cl)OCc1ccccc1 (stereo not given)	-7.6	73.8*	.	31.7	-0.3	44.3
CCC(C)Sc1cccc(-c2nc3ccc(Cl)cn3c2NCc2ccccc2)c1 (stereo not given)	-8.8	24.4	-6.7	58.0	-1.1	6.4
O=C(NCc1ccco1)c1ccc([N+](=O)[O-])o1	25.4	73.0*	64.4	0.7	0.8	-2.9
COc1cc(OC)c(NC2=CC(=O)C(=O)c3ccccc32)cc1Cl	4.8	20.1	.	102.1*	0.6	119.6*
COC(=O)c1cccc(NC(=O)Nc2ccc(Cl)c(Cl)c2)c1	-47.5	55.2*	.	97.1*	0.0	81.5*
CSc1ccccc1NC(=O)c1ccc(N2CCCC2=O)cc1	.	.	19.4	-14.3	-2.9	0.6
COc1ccc2[nH]c3c(N4CCc5ccccc5C4)ncnc3c2c1	-0.1	6.8	-1.9	60.7	0.3	2.2
CCCCSc1nc2sc3c(c2c(=O)n1-c1ccc(C)cc1)CCN(C)C3	6.9	?	.	-1.9	-0.2	134.5*
Cc1ccc(S(=O)(=O)N(C)c2ccc(N)cc2)cc1	-0.2	-2.2	3.2	2.4	-0.5	3.3
COc1ccc(C2SCC(=O)N2CC23CC4CC(CC(C4)C2)C3)cc1 (stereo not given)	-2.8	60.9*	.	-9.0	0.2	4.3
CCCCn1c(N)c(N(CC)C(=O)C2CCN(C(=O)c3ccccc3C)CC2)c(=O)[nH]c1=O	.	.	20.3	.	1.3	-1.2
Clc1cccc(-c2nc(NCCCN3CCOCC3)c3ccccc3n2)c1	28.3	8.1	18.4	91.4*	-0.5	-1.8
Cc1ccc(-c2csc3nc4c5ccccc5c(NCCCN(C)C)nn4c(=O)c23)cc1	77.9*	34.8	59.3*	-6.9	0.0	6.5
O=C(NCc1cccnc1)c1cc(C2CCCCN2C(=O)c2cccs2)on1 (stereo not given)	.	.	-14.7	.	.	.
C/C(=N\Nc1nc2ccccc2nc1C)c1ccccc1O	-7.8	41.5	52.5*	11.1	-0.4	7.3
COc1ccc(C2/C=C\CC(NS(=O)(=O)c3ccc(C)cc3)CC(=O)N2Cc2ccccc2F)cc1 (stereo not given)	.	.	20.4	.	.	.
COc1ccc(NC(=O)CCN2C(=O)c3ccncc3C2=O)cc1OC	-5.0	-4.8	3.8	-15.6	0.1	-2.5
Cn1c(Cn2nnc3ccccc32)nnc1SCC(=O)N1c2ccccc2Sc2ccccc21	5.9	28.6	.	-17.4	0.2	6.9
CC1=C(CO)C(=O)OC([C@@H](C)C2CC[C@H]3C4C[C@H]5O[C@]56[C@@H](O)C=CC(=O)[C@]6(C)C4CC[C@]23C)C1 (stereo not given in full)	22.8	43.4	.	99.1*	-0.6	108.6*
CCOC(=O)c1c(C)[nH]c(C)c1C(=O)CSc1nc2ccccc2n1CC	30.2	-0.7	.	-11.0	1.2	-0.2
O=C(/C=C/c1ccc([N+](=O)[O-])cc1)/C=C/c1ccco1	1.6	22.0	.	76.0*	0.3	1.6
COc1cc2c(-c3ccccc3)c(C)oc2cc1/C=N/NC(N)=S	1.5	89.3*	13.2	13.1	6.7*	4.6
CSc1cccc(CN2CCCC(CNC(=O)c3ccc(F)cc3)C2)c1 (stereo not given)	-26.8	43.3	-18.3	-0.3	0.6	-4.5

Bioassay records: PubChem BioAssay, several laboratories
